# ChEMBL document CHEMBL4400539, “Discovery of a Novel Chemotype of Histone Lysine Methyltransferase EHMT1/2 (GLP/G9a) Inhibitors: Rational Design, Synthesis, Biological Evaluation, and Co-crystal Structure” (J Med Chem, 2019)
# The source made the active and inactive calls. The rule behind the calls is not given here.
# Key:
# [1] = biological target: T1, Histone-lysine N-methyltransferase EHMT2 (Homo sapiens) (UniProt Q96KQ7)
# T1 sequence (whole entry): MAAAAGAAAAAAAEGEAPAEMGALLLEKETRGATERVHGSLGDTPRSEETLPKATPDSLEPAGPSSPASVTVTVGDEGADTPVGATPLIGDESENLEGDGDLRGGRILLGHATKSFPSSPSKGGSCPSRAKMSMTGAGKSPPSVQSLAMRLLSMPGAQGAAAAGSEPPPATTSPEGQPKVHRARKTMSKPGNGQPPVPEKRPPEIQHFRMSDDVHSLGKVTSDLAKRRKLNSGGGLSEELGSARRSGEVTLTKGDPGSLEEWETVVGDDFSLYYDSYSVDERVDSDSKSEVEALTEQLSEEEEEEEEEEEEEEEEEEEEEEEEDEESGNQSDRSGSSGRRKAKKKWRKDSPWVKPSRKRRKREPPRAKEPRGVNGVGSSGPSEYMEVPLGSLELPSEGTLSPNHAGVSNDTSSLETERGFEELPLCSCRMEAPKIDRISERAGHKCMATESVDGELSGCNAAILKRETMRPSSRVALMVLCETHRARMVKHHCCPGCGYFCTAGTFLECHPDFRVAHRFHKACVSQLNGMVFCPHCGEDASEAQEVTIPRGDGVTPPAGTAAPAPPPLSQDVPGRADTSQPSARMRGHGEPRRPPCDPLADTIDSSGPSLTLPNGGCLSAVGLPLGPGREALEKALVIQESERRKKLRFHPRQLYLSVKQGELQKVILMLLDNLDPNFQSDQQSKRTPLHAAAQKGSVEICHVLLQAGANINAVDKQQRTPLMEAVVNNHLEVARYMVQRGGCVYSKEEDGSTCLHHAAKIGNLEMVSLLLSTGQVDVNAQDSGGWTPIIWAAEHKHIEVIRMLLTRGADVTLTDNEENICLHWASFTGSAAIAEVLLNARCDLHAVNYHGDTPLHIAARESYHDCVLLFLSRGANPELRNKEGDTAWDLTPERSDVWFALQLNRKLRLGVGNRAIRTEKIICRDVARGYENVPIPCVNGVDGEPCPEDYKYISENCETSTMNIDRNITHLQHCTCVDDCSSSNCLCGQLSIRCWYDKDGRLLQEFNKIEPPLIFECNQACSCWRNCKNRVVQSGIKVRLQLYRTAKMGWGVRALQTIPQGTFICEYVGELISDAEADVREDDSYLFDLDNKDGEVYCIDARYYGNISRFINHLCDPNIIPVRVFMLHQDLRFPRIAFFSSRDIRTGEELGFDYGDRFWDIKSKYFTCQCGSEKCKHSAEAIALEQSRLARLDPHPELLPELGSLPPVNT
# MDA-MB-231 = test: Cytotoxicity against human MDA-MB-231 cells assessed as reduction in cell viability up to 5 uM after 72 hrs by MTT assay; format: cell-based; settings: mda-mb-231, 72 h
# Summary of the method: (§1)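 MCF-7, MDA-MB-231 and U-343 cells exposed 24, 48 and 72 h to 0.05, 0.5, 5 and 50 μM compound; viability by MTT reduction to formazan versus vehicle; mean ± SD of at least three independent experiments.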
# [2] = biological target: Protein arginine N-methyltransferase 1 (Homo sapiens) (UniProt Q99873); test: Inhibition of recombinant human PRMT1 at 10 to 25 uM using biotinylated-Histone H4 peptide (1 to 21 residues) as substrate preincubated for 30 mins followed by substrate addition and measured after 60 mins in presence of SAM by AlphaLISA assay relative to control
# Summary of the method: (§2)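 Biotinylated H4(1–21) peptide plus SAM then added for 60 min: PRMT1 0.9 nM, peptide 100 nM, SAM 2 μM; PRMT3 23 nM, peptide 50 nM, SAM 10 μM. Anti-H4R3me AlphaLISA; 10 and 25 μM; three experiments, mean ± SD.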
# [3] = biological target: T2, Histone-lysine N-methyltransferase EHMT2 (Homo sapiens, UniProt Q96KQ7); test: Inhibition of recombinant human G9a using biotinylated-Histone H3 peptide (1 to 21 residues) after 30 mins in presence of SAM by AlphaLISA assay
# T2 sequence (Q96KQ7 whole entry): T1 sequence (whole entry)
# MCF7 = test: Cytotoxicity against human MCF7 cells assessed as reduction in cell viability at 0.05 to 50 uM after 48 to 72 hrs by MTT assay; format: cell-based; settings: mcf7, 50 µM
# Summary of the method: as §1
# [4] = biological target: Protein arginine N-methyltransferase 3 (Homo sapiens) (UniProt O60678); test: Inhibition of recombinant human PRMT3 at 10 to 25 uM using biotinylated-Histone H4 peptide (1 to 21 residues) as substrate preincubated for 30 mins followed by substrate addition and measured after 60 mins in presence of SAM by AlphaLISA assay relative to control
# Summary of the method: as §2
# Sequence of Protein arginine N-methyltransferase 1 (Homo sapiens) (Q99873 whole entry, looked up, the tested form may be a part): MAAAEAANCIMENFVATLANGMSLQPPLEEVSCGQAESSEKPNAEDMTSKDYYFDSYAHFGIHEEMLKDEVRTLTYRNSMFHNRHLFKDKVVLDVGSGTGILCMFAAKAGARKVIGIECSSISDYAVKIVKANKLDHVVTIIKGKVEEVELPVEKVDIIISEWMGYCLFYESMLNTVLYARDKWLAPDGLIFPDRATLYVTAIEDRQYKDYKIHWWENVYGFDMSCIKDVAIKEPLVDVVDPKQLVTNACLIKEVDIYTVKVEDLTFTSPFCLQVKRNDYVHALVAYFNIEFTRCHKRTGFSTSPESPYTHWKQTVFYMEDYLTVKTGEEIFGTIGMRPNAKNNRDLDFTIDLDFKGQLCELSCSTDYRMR
# Sequence of Protein arginine N-methyltransferase 3 (Homo sapiens) (O60678 2-531 limits assumed): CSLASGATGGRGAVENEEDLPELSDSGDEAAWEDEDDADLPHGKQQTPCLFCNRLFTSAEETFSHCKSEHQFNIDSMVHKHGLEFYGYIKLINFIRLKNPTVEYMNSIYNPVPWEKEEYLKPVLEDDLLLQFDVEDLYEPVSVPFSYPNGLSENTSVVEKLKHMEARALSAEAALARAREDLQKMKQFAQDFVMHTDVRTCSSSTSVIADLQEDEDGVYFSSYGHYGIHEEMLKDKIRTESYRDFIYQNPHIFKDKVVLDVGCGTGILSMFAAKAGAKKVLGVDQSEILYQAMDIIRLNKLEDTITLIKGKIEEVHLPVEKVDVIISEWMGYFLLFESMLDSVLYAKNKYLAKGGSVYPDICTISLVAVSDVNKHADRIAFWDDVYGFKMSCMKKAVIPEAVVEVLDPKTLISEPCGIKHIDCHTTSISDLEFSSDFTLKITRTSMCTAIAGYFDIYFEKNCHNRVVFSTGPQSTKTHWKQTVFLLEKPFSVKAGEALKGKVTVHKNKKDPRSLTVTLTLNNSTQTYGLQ
smiles,measurement,setting,value
COc1cc2c(cc1OCCCN1CCCC1)N=C(C1CCCCC1)CN=C2NC1CCN(C(C)C)CC1,Ka,[1],550
same,Activity,MDA-MB-231,Non-Toxic
same,inhibition,[2],inactive
same,IC50,[3],23 nM
same,Activity,MCF7,Toxic
same,inhibition,[4],inactive
